PLC-beta3 inh – human PLC-beta3 inhibitors, primary screen, biochemical, fluorescence. actives 0.18% (n = 370,000). inhibition, % at 12.2 µM. Purified PLC-beta3, fluorogenic substrate. AID 720704, 2013. 1-phosphatidylinositol 4,5-bisphosphate phosphodiesterase beta-3 (Homo sapiens), Q01970; in the data active = inhibition above about 11%;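 also: 0% = median of compound wells on plate and 100% = full blocker control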
PLC-gamma1 inh – PLC-gamma1 enzyme inhibitors, primary screen, biochemical, fluorescence, purified enzyme; 1-phosphatidylinositol 4,5-bisphosphate phosphodiesterase gamma-1 (Homo sapiens), P19174; fluorogenic substrate; inhibition, % at 12.2 µM; actives 0.84% (n = 370,000); AID 720700, 2013; in the data active = inhibition above about 9.5%
Target sequence (P19174 whole entry, looked up): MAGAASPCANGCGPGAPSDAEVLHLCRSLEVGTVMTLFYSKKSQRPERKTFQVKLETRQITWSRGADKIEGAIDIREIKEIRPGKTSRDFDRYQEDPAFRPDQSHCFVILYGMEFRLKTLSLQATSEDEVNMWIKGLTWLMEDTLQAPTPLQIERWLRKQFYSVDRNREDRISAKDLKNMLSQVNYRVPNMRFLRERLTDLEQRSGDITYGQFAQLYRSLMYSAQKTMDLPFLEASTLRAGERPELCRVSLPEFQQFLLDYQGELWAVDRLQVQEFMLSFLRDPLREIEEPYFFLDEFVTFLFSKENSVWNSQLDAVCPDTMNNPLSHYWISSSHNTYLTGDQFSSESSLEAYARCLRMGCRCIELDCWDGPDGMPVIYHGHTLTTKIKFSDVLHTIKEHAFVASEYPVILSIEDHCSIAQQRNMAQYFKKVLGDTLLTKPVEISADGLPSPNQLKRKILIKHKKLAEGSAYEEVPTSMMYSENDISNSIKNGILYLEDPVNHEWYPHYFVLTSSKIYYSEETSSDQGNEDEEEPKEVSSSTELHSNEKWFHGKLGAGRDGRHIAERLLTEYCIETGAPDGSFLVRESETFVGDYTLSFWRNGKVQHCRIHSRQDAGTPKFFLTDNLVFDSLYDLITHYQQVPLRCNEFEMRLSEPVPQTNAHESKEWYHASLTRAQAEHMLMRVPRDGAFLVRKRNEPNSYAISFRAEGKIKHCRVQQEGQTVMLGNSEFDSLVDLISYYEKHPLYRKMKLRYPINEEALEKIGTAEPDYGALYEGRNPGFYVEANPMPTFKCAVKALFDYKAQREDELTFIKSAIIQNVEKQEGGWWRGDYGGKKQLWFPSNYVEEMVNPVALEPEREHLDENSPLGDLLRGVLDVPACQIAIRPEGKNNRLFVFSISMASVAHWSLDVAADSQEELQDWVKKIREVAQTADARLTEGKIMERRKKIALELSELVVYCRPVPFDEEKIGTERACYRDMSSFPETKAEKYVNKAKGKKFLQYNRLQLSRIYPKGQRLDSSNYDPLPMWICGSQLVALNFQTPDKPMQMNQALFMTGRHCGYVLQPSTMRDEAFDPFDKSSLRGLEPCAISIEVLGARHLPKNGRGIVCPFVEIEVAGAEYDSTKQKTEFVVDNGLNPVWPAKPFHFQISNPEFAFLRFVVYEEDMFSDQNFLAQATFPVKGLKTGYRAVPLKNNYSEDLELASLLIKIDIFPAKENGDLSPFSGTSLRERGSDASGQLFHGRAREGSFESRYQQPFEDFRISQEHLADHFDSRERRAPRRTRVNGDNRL
Tb MetRS inh – T. brucei MetRS inhibitors, primary screen, biochemical, luminescence; inhibition, % at 11.9 µM; actives 0.4% (n = 360,000); purified T. brucei MetRS, ATP depletion, Kinase-Glo luminescence;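 active = inhibition above a per-plate cutoff of the control wells' mean inhibition plus 3 SD, cut at about 5.5% in these data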;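 also: 0% = DMSO wells median and 100% = median of wells with control inhibitor compound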
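Test system: purified T. brucei MetRS enzyme. Also added: ATP, methionine and E. coli bulk tRNA substrates. Compound: 11.9 µM single point. Schedule: 15 min enzyme-compound preincubation, 2 h reaction, 10 min detection, 25 °C. Signal: luciferase luminescence of residual ATP, Kinase-Glo. Evaluation: percent inhibition versus plate control medians. Controls: DMSO wells, low control.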
ADAM10 inh – human ADAM10 inhibitors, primary screen, biochemical, QFRET, HTS; Disintegrin and metalloproteinase domain-containing protein 10 (Homo sapiens), O14672; recombinant ADAM10, EDANS/DABCYL FRET peptide cleavage, 3 h; inhibition, % at 7 µM; actives 0.62% (n = 370,000); AID 720582, 2013;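 active = inhibition above a per-campaign cutoff equal to the mean of compounds falling between control-based bounds plus 3 SD, cut at about 20% in these data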;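 also: 0% = DMSO wells while the 100% control is not disclosed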
ADAM17 inh – ADAM17 inhibitors, primary screen, biochemical, QFRET; AID 720648, 2013; actives 0.83% (n = 370,000); inhibition, % at 6.95 µM; recombinant ADAM17, EDANS/DABCYL FRET peptide cleavage;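 active = inhibition above the mean of compounds lying between control limits plus 3 SD, set per campaign, cut at about 8.5% in these data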;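 also: 0% = DMSO-only wells as the low control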
Tb MetRS conf – T. brucei MetRS inhibitors, confirmation, biochemical, luminescence; shares compounds with Tb MetRS inh; T. brucei MetRS enzyme, luminescence (ATP depletion); inhibition, % at 11.9 µM; actives 93% (n = 1,400); AID 624412, 2012; in the data active = inhibition above about 7%
Jurkat tox – Jurkat T cell cytotoxicity, cytotoxicity control for T. brucei MetRS inhibitor project, luminescence, high throughput; shares compounds with Tb MetRS inh; Jurkat cells viability, ATP luminescence; inhibition, % at 8.3 µM; actives 12% (n = 1,400); AID 624413, 2012; in the data active = inhibition above about 15%;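 also: 0% = vehicle and 100% = reference inhibitor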
Tb MetRS inh FP – T. brucei MetRS inhibitors, orthogonal assay for T. brucei MetRS inhibitor project, biochemical, fluorescence polarization; shares compounds with Tb MetRS inh; purified T. brucei MetRS; inhibition, % at 11.9 µM; actives 44% (n = 1,400); AID 651607, 2012; in the data active = inhibition above about 17%;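 also: 0% = vehicle wells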
Numbers without * were called inactive; i = inactive; / = no result given. An excerpt weighted towards active compounds, which were near 2.3% of everything screened.

SMILES | PLC-beta3 inh | PLC-gamma1 inh | Tb MetRS inh | ADAM10 inh | ADAM17 inh | Tb MetRS conf | Jurkat tox | Tb MetRS inh FP
COc1ccc(S(=O)(=O)N2CCOCC2)cc1C(=O)Nc1cccc(C(=O)NC2CC2)c1 | -1.6 | -0.4 | 0.8 | -10.9 | -1.2 | / | / | /
COc1ccc(NC(=O)CN(C)C(=O)c2ccc3c(c2)NC(=O)CS3)cc1 | -4.1 | 5.1 | 7.9* | -1.1 | -0.6 | 32.7* | -8.1 | 6.2
COc1cc2c(c(OC)c1OC)C(=O)CC2 | -7.6 | 4.1 | -0.9 | -1.8 | -2.6 | / | / | /
O=c1c(Cc2ccc(Cl)cc2Cl)c(O)ccn1CC(F)(F)F | -4.1 | 2.5 | 9.0* | -4.2 | -3.6 | 14.1* | 3.9 | 6.3
O=C(/C=C/c1ccccc1)NNC(=O)c1cccs1 | -8.2 | -1.7 | 0.0 | 4.7 | -3.7 | / | / | /
c1ccc2cc3[nH]c(CN4CCOCC4)nc3cc2c1 | -9.2 | -6.7 | 6.6* | -54.4 | -18.7 | 12.5* | 10.2 | -1.3
Cc1ccc(NS(=O)(=O)c2c(C)[nH]c(C)c2C(=O)N2CCCCC2)c(Br)c1 | -5.7 | 0.0 | 23.6* | 3.6 | 2.7 | 39.1* | 2.0 | 15.2
O=C(C/C=N\OCc1ccc(Cl)cc1Cl)Nc1ccccc1 | 1.3 | 0.1 | 4.4 | -3.3 | -1.5 | / | / | /
C=CCNc1ncnc2c1[nH]c1ccc(C)cc12 | -51.5 | -42.2 | 11.0* | -312.8 | -108.0 | 22.3* | 14.0 | 12.4
O=C(Nc1ccccc1)Nc1ccc(S(=O)(=O)N2CCCCC2)cc1 | 2.1 | 3.0 | 7.8* | 8.0 | 6.0 | 15.3* | 6.7 | 22.9*
Cc1ccc(SCCC(=O)N/N=C/c2ccccc2O)cc1 | -27.1 | -22.9 | 17.9* | -18.9 | -3.0 | 80.3* | 12.6 | 51.1*
NC(=O)Cn1ccc(O)c(Cc2ccc(Cl)cc2Cl)c1=O | -3.9 | 1.4 | 24.5* | -7.1 | -1.5 | 37.2* | -7.3 | 19.8*
O=C1CC(N(O)c2ccccc2)C(=O)N1c1cc(Cl)cc(Cl)c1 (configuration not stated) | -25.2 | -19.2 | 12.5* | -9.1 | 0.4 | 65.0* | -9.1 | 28.4*
CC(C(=O)NCCSCc1cccc(Cl)c1)N(c1ccccc1)S(C)(=O)=O (configuration not stated) | -5.0 | 0.8 | -0.5 | 0.3 | -2.2 | / | / | /
CC(C)NC(=O)N[C@@H]1C[C@@H]2O[C@@H](CO)CC[C@@H]2O[C@@H]1CCc1ccc(-c2ccc(F)cc2)cc1 | -1.9 | -2.1 | / | 1.7 | 2.1 | / | / | /
COc1ccc(CC(=O)Nc2nc(-c3ccc(F)c(F)c3)cs2)cc1 | -2.4 | -3.2 | 0.0 | 7.2 | 5.9 | / | / | /
O=C(Cn1c(NCCO)nc2ccccc21)c1ccc([N+](=O)[O-])cc1 | -4.3 | 0.3 | 19.6* | 3.2 | 1.9 | 3.2 | 6.4 | 7.5
CC/C(C)=N/Nc1nc2c(c(=O)[nH]c(=O)n2C)n1CCc1ccccc1 | -178.3 | -146.7 | 0.3 | -84.5 | -31.5 | / | / | /
CN(C)C(CNc1ncnc2sccc12)c1ccccc1 (configuration not stated) | -0.9 | -2.6 | 8.0* | -1.4 | -4.5 | 0.9 | -3.6 | -0.8
O=C(c1cnccn1)N1CCN(c2ccccc2)CC1 | 1.4 | -1.2 | -1.5 | -2.0 | -4.6 | / | / | /
CC/C=C\[C@H](O)[C@H](O)C1=C(C)C(=O)[C@]2(O1)C(=O)N[C@@](OC)(C(=O)c1ccccc1)[C@@H]2O | -8.0 | -5.3 | / | -6.5 | -5.7 | / | / | /
COCCN1C[C@@H](CO)O[C@@H](n2cnc3c(NCc4ccncc4)ncnc32)C1 | 1.2 | -0.8 | 0.0 | -9.6 | -5.9 | / | / | /
O=C(CCn1c(=O)oc2ccccc21)Nc1ccc2c(c1)OCCO2 | -0.7 | 1.3 | 20.9* | -17.9 | -3.6 | 0.2 | 14.0 | 1.2
O=c1c(Cc2ccc(Cl)cc2Cl)c(O)ccn1CCCN1CCOCC1 | -6.6 | 3.2 | 32.5* | 1.6 | 3.3 | 51.4* | -2.6 | 20.1*
CC(C)(C)C1CCc2c(sc3ncn(N)c(=N)c23)C1 (configuration not stated) | -7.3 | -0.2 | -0.7 | -8.6 | -5.4 | / | / | /
SMILES | PLC-beta3 inh | PLC-gamma1 inh | Tb MetRS inh | ADAM10 inh | ADAM17 inh | Tb MetRS conf | Jurkat tox | Tb MetRS inh FP
Cc1cccc(NC(=O)CCC(=O)N/N=C/c2ccc(O)cc2O)c1 | -20.3 | -5.7 | 53.8* | -41.4 | -12.6 | 80.6* | -0.1 | 46.2*
CSCCC(C(=O)NCc1ccccc1)n1c(-c2ccc3c(c2)CCO3)nc2ccccc21 (configuration not stated) | -4.5 | -0.4 | -0.3 | 8.0 | 2.8 | / | / | /
CC1(Cc2cccc(C(F)(F)F)c2)C(=O)Nc2ccc(-c3ccc(F)c(Cl)c3)cc21 (configuration not stated) | 2.0 | 1.4 | -0.4 | 12.7 | 4.3 | / | / | /
Cc1ccc2[nH]c3c(N4CCN(Cc5ccc6c(c5)OCO6)CC4)ncnc3c2c1 | -23.4 | -12.5 | / | -48.8 | -8.7 | / | / | /
COc1ccc2[nH]c3c(NCCC4=CCCCC4)ncnc3c2c1 | -268.6 | -157.3 | 17.8* | -342.7 | -123.3 | 39.9* | 51.5* | 30.8*
COCC(=O)Nc1ccc([N+](=O)[O-])cc1OC | 3.2 | 2.1 | 2.1 | -1.4 | 0.1 | / | / | /
CCCN1C(=O)c2ccc(C(=O)Nc3ccccc3C(=O)O)cc2C1=O | -6.3 | -0.9 | 0.1 | -13.1 | -1.4 | / | / | /
CCOc1ccc(CN(C)CC(=O)NCc2ccccc2)cc1 | -7.9 | -0.2 | -0.2 | -10.4 | -11.4 | / | / | /
O=C(NNC(=O)c1ccc2nonc2c1)Nc1ccc(Cl)cc1 | -7.5 | 1.3 | 10.4* | 4.5 | 2.6 | 20.2* | 4.8 | 7.6
O=C(OCC#CCSc1nnc(-c2cccc3ccccc23)o1)c1ccc(F)cc1F | -3.1 | 0.9 | / | -3.1 | -1.1 | / | / | /
CCOc1cc(OCC)cc(C(=O)N2CCC[C@@H]2C(=O)N2CCC[C@H]2C(=O)NCc2ccncc2)c1 | 0.6 | 2.7 | -0.3 | 5.0 | -2.1 | / | / | /
O=C(NNC(=O)c1cc(-c2ccncc2)nc2ccccc12)Nc1ccc(F)cc1 | -11.3 | 0.0 | 20.4* | 4.9 | 4.5 | 39.3* | -1.9 | 18.9*
Cc1[nH]c2ccccc2c1C(=O)C(=O)NCCc1ccc(S(N)(=O)=O)cc1 | 1.2 | 5.2 | 49.7* | -4.4 | -2.9 | 65.9* | -2.7 | 44.6*

High-throughput results from PubChem.
